{"source": "ChEMBL document CHEMBL4334464", "about": "“From Phenylthiazoles to Phenylpyrazoles: Broadening the Antibacterial Spectrum toward Carbapenem-Resistant Bacteria” (J Med Chem, 2019)", "key": {"[1]": {"tested_on": "Staphylococcus aureus", "test": "Antibacterial activity against methicillin-resistant Staphylococcus aureus NRS123-USA400 clinical isolates assessed as ratio of MIC after and before 1 serial passages by broth microdilution assay", "type": "functional", "method_in_brief": "(§1)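 MRSA USA400 was serially passaged over a 14-day period in the presence of each compound or control antibiotic. MIC was determined by broth microdilution after each passage. A four-fold rise in MIC was taken as a sign of resistance.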"}, "[2]": {"tested_on": "Staphylococcus aureus", "test": "Antibacterial activity against methicillin-resistant Staphylococcus aureus NRS123-USA400 clinical isolates assessed as ratio of MIC after and before 13 serial passages by broth microdilution assay", "type": "functional", "method_in_brief": "as §1"}}}
{"smiles": "CO[C@H]1/C=C/O[C@@]2(C)Oc3c(C)c(O)c4c(O)c(c(/C=N/N5CCN(C)CC5)c(O)c4c3C2=O)NC(=O)/C(C)=C\\C=C\\[C@H](C)[C@H](O)[C@@H](C)[C@@H](O)[C@@H](C)[C@H](OC(C)=O)[C@@H]1C", "note": "[RIFAMPIN]", "values": [{"measurement": "Ratio", "setting": "[1]", "result": 7}, {"measurement": "Ratio", "setting": "[2]", "result": ">500000"}]}
